Screens deposited in PubChem BioAssay by Columbia University Molecular Screening Center.
Insulin prom act = activators of insulin promoter-driven GFP, primary screen, imaging, TRM-6 cells, eGFP reporter, cell count. plate-scaled: unstimulated 0, stimulated control 100. activation, % at 2 µM. hit rate 0.81% among 130,000. AID 1296, 2008;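 active = activation at 2 µM above a set limit, confirmed on inspection of the cell images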;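 also: share of cells whose green reporter signal exceeds an intensity cutoff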
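Test system: human fetal islet-derived TRM-6 cells with tamoxifen-inducible insulin promoter–eGFP reporter. Compound dosing: 2 µM final, single concentration. Incubation: tamoxifen pre-incubation 15 h overnight, then compound exposure 48 h at 37 °C. Signal: fixed-cell fluorescence microscopy, eGFP plus Hoechst.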
Of the large screens only hits and unclear results are named; the others gave an inactive call; [ ] = dose if it differs, or a comment. This excerpt belongs to a sample that is enriched for hits.

Cc1ccccc1NC(=O)OCc1cccnc1Sc1ccc(Cl)cc1	none
Cc1ccc(S(=O)(=O)N(C)C)cc1NC(=S)NC(=O)C12CC3CC(CC(C3)C1)C2	Insulin prom act 388
CC(=O)c1cccc(NC(=O)N2CCCC2C(=O)Nc2ccc3c(c2)OCCO3)c1 (centres undefined)	Insulin prom act 493
CCCC(=O)NCn1nnc(-c2ccc(Cl)cc2)n1	Insulin prom act 488[fluoresces]
COc1ccc(C(C)C)cc1S(=O)(=O)n1cnc(C)c1	none
O=C(Nc1ccccc1)C1CCCN1/C=C/C(=O)C(F)(F)F (centres undefined)	none
CC1(C)CC(=O)C(N=Nc2ccc(OC(F)F)cc2)=C(O)C1	none
CCN1/C(=C\C=C(C(C)=O)C(C)=O)Sc2ccccc21	Insulin prom act 669.2
CCOc1ccc2c(c1)-c1c(ssc1=S)C(C)(C)N2C(=O)c1ccco1	none
Cc1cccc(NC(=O)C(=O)NCc2ccc3c(c2)OCO3)c1C	none
COc1ccc(CNC(=O)c2ccccc2SC)cc1	none
COC(=O)c1ccccc1N1C(=O)C2C(C1=O)C1C=CC2C12CC2 (centres undefined)	Insulin prom act 163.6
CCN(CC)c1ccc(/C=C(/C#N)C(=O)NCc2ccccc2)o1	none
N#CC1=C(N)C2=C(N3CCCCC3)CCCC2C1(C#N)C#N (centres undefined)	none
CCN(CC)c1ccc2c(C)c(-c3ccc(N)cc3)c(=O)oc2c1	none
CCC(Sc1nc2sc(C(=O)OC)c(C)c2c(=O)n1N)C(=O)NCC1CCCO1 (centres undefined)	none
COc1cccc(/C=N/NC(=O)CO/N=C(\C)c2cccs2)c1OC	Insulin prom act 86
CC(=O)/C(C(=N)N1CCN(c2cccc(Cl)c2)CC1)=C(\C)O	none
CN(C)c1ccc(/C=C/c2cc[n+](C)cc2)cc1	Insulin prom act 174.0
CN(C)S(=O)(=O)c1cccc(NC(=O)Cc2ccc(Cl)cc2)c1	none
C=C(C)c1cccc(C(C)(C)NC(=O)N(C)C2CCN(C)CC2)c1	Insulin prom act 260
O=C(NC1CCCC1)C(c1cccs1)N(CC1CCCO1)C(=O)Cc1cccs1 (centres undefined)	none
CC(=O)O[C@H]1C2OC(=O)C(C)=C2[C@@H]2OC(=O)[C@]3(CCC4OC41C)OC23 (some centres undefined)	none
CCOC(=O)c1c(NC(=O)Cc2cccs2)sc(C(=O)NC2CCCC2)c1C	none
CCOC(=O)C1CCN(C(=O)Cc2cccs2)CC1	none
O=C(NCCO)C1(c2ccc(Cl)cc2)CCCC1	none
CCC(=O)N1CCN(c2ccc(Cl)cc2NC(=O)c2ccc(Br)o2)CC1	none
CCCCCCS(=O)Cc1ccccc1 (centres undefined)	none
CCN1C(=O)/C(=C\C=C2/C=CC=CN2CC)SC1=S	none
COc1ccc(S(=O)(=O)N(C)CC(=O)N2CCCCC2)cc1Cl	none
Cc1cc(-c2csc(NC(=O)c3ccc(C#N)cc3)n2)c(C)n1Cc1ccco1	none
O=C(NCCc1nc2ccccc2[nH]1)/C(=C/c1ccco1)NC(=O)c1ccc(Br)o1	none
Cc1cccc(N(Cc2ccc(Cl)cc2)S(C)(=O)=O)c1	none
COc1ccc(OC)c(NC(=O)C(CC(=O)O)NCc2ccco2)c1 (centres undefined)	none
O=C(Nc1nnc(-c2ccccc2Cl)o1)c1ccc(S(=O)(=O)N2CCCCCC2)cc1	Insulin prom act 400
O=C(CNC(=O)c1ccccc1)OCc1ccc([N+](=O)[O-])cc1	none
O=C(Cc1ccc(-n2cnnn2)cc1)NC12CC3CC(CC(C3)C1)C2	none
COc1cc(C2CC(=O)Nc3c2c(=O)nc2c(C)cccn32)cc(OC)c1OC (centres undefined)	none
CCOC(=O)C1CCN(C(=O)/C=C/c2cccs2)CC1	none
CN(C)S(=O)(=O)c1cccc(C(=O)Nc2ccccc2)c1	none
CCOC(=O)N1CCC(NC(=O)C(NS(=O)(=O)c2ccc3c(c2)CCN3C(C)=O)C(C)C)CC1 (centres undefined)	none
COc1ccc(OCC(=O)Nc2ccccc2O)cc1	none
CC(=O)c1cccc(NC(=O)N2CCCC2C(=O)NCc2ccc3c(c2)OCO3)c1 (centres undefined)	none
Cc1onc(-c2ccccc2Cl)c1C(=O)N1CCN(Cc2ccc3c(c2)OCO3)CC1	none
O=C(NCc1ccco1)C1CN(S(=O)(=O)c2ccccc2)CCN1S(=O)(=O)c1ccccc1 (centres undefined)	none
COC(=O)C1CC(O)CN1S(=O)(=O)c1cccs1 (centres undefined)	none
Cn1cc(/C=N/NC(=O)COc2ccccc2[N+](=O)[O-])c2ccccc21	none
CC(=O)Nc1cc(Cl)ccc1OS(=O)(=O)c1ccc(C)cc1	none
O=C(CN1CCCc2ccccc21)NCc1ccc2c(c1)OCO2	none
Cc1ccnn1CCSCC(=O)O	none
CCN1CCCc2cc(CN(CCN3CCOCC3)C(=S)Nc3ccc(OC)c(OC)c3)ccc21	Insulin prom act 425
O=C(Nc1ccccc1)Nc1nnc(Cc2ccc([N+](=O)[O-])cc2)s1	none
CC(C)OC(=S)N/C(=N\S(=O)(=O)c1ccccc1)c1ccccc1	none
c1ccc(-c2cn3c4c(sc3n2)CCCC4)cc1	none
Cc1ccc(-c2nnn(CC(=O)N(c3cccc(F)c3)C(C(=O)NC3CCCC3)c3ccco3)n2)o1 (centres undefined)	none
CCOC(=O)C1CCCN(C(=O)c2cccs2)C1 (centres undefined)	none
C#CCSc1nnc(-c2sc(-c3ccccc3)nc2C)n1C	none
CC(c1ccccn1)N(CCN(C)C)C(=S)Nc1cccc(F)c1 (centres undefined)	none
COCCCN(C(=S)Nc1cccc(Cl)c1)C(C)c1ccncc1 (centres undefined)	none
O=C1CCCCC1C(Nc1ccc(Cl)cc1)c1ccccc1 (centres undefined)	Insulin prom act 213.8
CC(C)c1ccccc1NS(=O)(=O)N(C)C	Insulin prom act 380
CNC(=O)NC(=O)C(C)OC(=O)CCCSc1nc2ccccc2s1 (centres undefined)	none
Cc1ccc[n+](/C(C(=S)NCc2ccco2)=C(/[O-])c2ccccc2Cl)c1	none
COc1ccc2occ(NC(C)=O)c2c1	none
COc1ccc2oc3ccc(OC)cc3c(=O)c2c1	Insulin prom act 145
Cc1ccc2c(c1)c1c(n2CC(O)Cn2nc(C)c(Br)c2C)CCCC1 (centres undefined)	Insulin prom act 83
Cc1ccccc1N1CC(C(=O)O)CC1=O (centres undefined)	none
CCC(Sc1nc2ccc(N)cc2s1)C(=O)Nc1nccs1 (centres undefined)	none
C=CCc1cccc(CNc2nc3ccccc3n2CCN2CCOCC2)c1O	none
CCn1c(Cc2ccc(OC)cc2)nnc1SCC(=O)Nc1cccc(C(=O)OC)c1	Insulin prom act 442.9
Cc1ccccc1CS(=O)(=O)c1nnc([C@H](Cc2ccccc2)NC(=O)OC(C)(C)C)o1	none
Nc1nc(SCc2ccccc2Cl)ns1	none
OC1CCCN(CC(O)c2ccccc2)C1 (centres undefined)	none
C=CCN1C(=O)C(CC(=O)Nc2ccccc2)SC1=Nc1c(C)n(C)n(-c2ccccc2)c1=O (centres undefined)	none
Nc1cc2c(cc1C(=O)c1ccc(Cl)cc1)OCCO2	none
COc1cc2c3nnc(-c4ccc(F)cc4)c-3cn(Cc3cccc(F)c3)c2cc1OC	Insulin prom act 809
Nc1nnc(SCC(=O)N2CCN(Cc3ccccc3)CC2)s1	none
COc1ccccc1Nc1nc(-c2c(C)nc3ncccn23)cs1	none
CCN(CC)CCn1cnc2c([nH]c3cccc(OC)c32)c1=O	none
